Compound activity deposited in PubChem BioAssay by The Scripps Research Institute Molecular Screening Center.
An excerpt weighted towards active compounds, which were near 3.1% of everything screened.
OX1R antag-1 – human HCRTR1 antagonism. O43613. CHO/OX1R cells, Fluo-8 calcium fluorescence, orexin A. inhibition, % at 5 µM. actives 0.43% (n = 330,000). AID 434989;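 active = inhibition above its plate's threshold, mean inhibition of all tested compounds on the plate plus 3 SD, cut at about 37% in these data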;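 note: 0% = orexin A challenge wells and 100% = SB-334867-A antagonist wells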
GPR7 antagonist – human neuropeptides B/W receptor 1 antagonism; actives 1.1% (n = 290,000); GPR7-expressing cells, fluorescence antagonist assay; inhibition, % at 4.4 µM; in the data active = inhibition above about 16%, passing the limit was not always enough;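 note: cells stimulated with the agonist NPW; 0% = agonist with vehicle and 100% = vehicle without agonist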
GalR3 antagonist – antagonists of human GalR3 | O60755 | HEK293 GalR3-CNG cAMP membrane potential fluorescence; galR3 body fused to GalR1 C-terminus | inhibition, % at 3 µM | actives 0.44% (n = 360,000);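 active = inhibition above the screen-wide average plus 3 SD, cut at about 13% in these data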;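 note: forskolin and galanin both at EC90 stimulate the cells; cAMP rise reported by CNG channel membrane potential dye signal; 0% = forskolin plus galanin with DMSO and 100% = forskolin alone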
Target sequence (O60755 1-299 limits assumed): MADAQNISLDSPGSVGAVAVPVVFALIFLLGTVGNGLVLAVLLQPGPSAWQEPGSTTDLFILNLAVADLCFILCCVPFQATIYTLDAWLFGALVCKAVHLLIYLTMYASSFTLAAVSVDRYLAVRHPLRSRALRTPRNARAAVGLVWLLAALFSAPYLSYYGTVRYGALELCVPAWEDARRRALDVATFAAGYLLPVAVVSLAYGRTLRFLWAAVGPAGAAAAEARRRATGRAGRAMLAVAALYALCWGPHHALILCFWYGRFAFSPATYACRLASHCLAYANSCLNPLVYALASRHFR
OX1R antag-2 – blocks the human orexin 1 receptor; O43613; actives 1.8% (n = 330,000); OX1R-expressing cells, FRET antagonist read-out; inhibition, % at 6.6 µM; in the data active = inhibition mostly above about 38%, no sharp cut-off; inactive = mostly below about 40%;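 note: 0% = agonist challenge alone and 100% = reference antagonist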
CHO parental Ca – counter-screen for OX1R antagonists: effect in parental CHO cells; inhibition, % at 5.6 µM; parental CHO-K1, ATP-induced calcium, Fluo-8 fluorescence; actives 0.63% (n = 330,000);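 active = inhibition above that plate's mean sample inhibition plus 3 SD, cut at about 26% in these data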;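 note: 0% = ATP-challenged DMSO wells and 100% = DMSO wells without ATP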
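Measured by: calcium-sensitive Fluo-8 fluorescence / Test system: CHO parental line / Controls: ATP-challenged DMSO wells low, unchallenged DMSO wells high / Measure: % inhibition / Compound: single nominal dose of 5.6 µM per compound / Replicates: single well per compound, no replicates / Reagent: ATP as calcium-mobilizing challenge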
Numbers without * were called inactive; · = not tested or not shown.

SMILES	OX1R antag-1	GPR7 antagonist	GalR3 antagonist	OX1R antag-2	CHO parental Ca
COc1ccc(C)cc1S(=O)(=O)NCC(c1ccc2c(c1)OCO2)N1CCOCC1 (stereo not drawn)	-9	·	-3	11	4
COc1ccc(S(=O)(=O)Nc2ccccc2C(=O)Nc2nc(-c3ccc(F)cc3)cs2)cc1OC	39	16	-11	67*	26
O=C(Nc1cccc(Cl)c1)Nc1ccc2nccnc2c1	8	8	-8	34*	10
CCCCCCCCCCCCCCCC[n+]1ccc(C(N)=O)cc1	78*	-7	-8	21	98*
COc1ccccc1NS(=O)(=O)c1cc([N+](=O)[O-])ccc1N/N=C/c1c(C)[nH]c2ccccc12	46*	7	-5	15	41*
C=CC[C@H]1C(C(=O)OCC)=CC[C@@H](c2ccccc2)N1S(=O)(=O)c1ccc(C)cc1	·	·	-5	·	·
Cc1c(C#N)c(O)[nH]c(=O)c1N=Nc1ccc(S(N)(=O)=O)cc1	-8	4	-9	41*	2
COCCCN1C(=O)c2ccc(C(=O)NCc3ccco3)cc2C1=O	-17	-7	6	42*	-15
COc1cc2ccccc2cc1C(=O)N1CCN(c2ccccc2O)CC1	-10	·	-1	-1	-23
Cc1nc(SCc2nc3cc(Cl)c(F)cc3[nH]2)c2oc3ccccc3c2n1	33	·	0	53*	1
O=C(CCC(=O)N1CCN(S(=O)(=O)c2ccc([N+](=O)[O-])cc2)CC1)N1CCOCC1	10	·	-5	48*	-3
CC1(C)Cc2c(sc(NC(=O)c3ccccc3Cl)c2C(=O)O)CO1	-10	-7	4	26	-4
C=Cc1ccc(Cn2nc(-c3ccc(C)cc3)ccc2=O)cc1	-4	33	-9	23	44*
CCOc1ccc(-c2nc(CSCC(=O)N3CCN(c4cccc(OC)c4)CC3)c(C)o2)cc1	44*	1	·	54*	75*
CCOC(=O)C1C(=O)C=C(/C=C/c2ccc(N(C)C)cc2)CC1c1ccccc1 (stereo not drawn)	40	0	-4	28	41*
COc1ccccc1-n1c(C)c2c(OC)cccc(=O)c2c1C	-17	-12	-2	7	-8
Cn1c(=O)c2c(nc(NN=C3CCCC3)n2C)n(C)c1=O	-19	1	-7	48*	-11
COc1ccc(-c2csc(NC(=O)COc3ccc(N(C)S(=O)(=O)c4ccc(C)cc4)cc3)n2)cc1	-2	-6	1	24	-5
Nc1ccc2nc3c(=O)n(C4CCCCC4)c(=O)[nH]c3nc2c1	46*	5	-5	53	39*
CCOc1ccc(S(=O)(=O)N2CCCC2)cc1	-11	2	-4	3	-6
Cc1ccc(S(=O)(=O)Nc2ccc(NC(=O)c3c(F)c(F)c(F)c(F)c3F)cc2)cc1	69*	78*	-9	-6	44*
O=C(Cc1ccccc1)NNc1c2ccccc2nc2ccccc12	-12	-9	-6	31	-19
O=C(ONC1=NCCCCC1)c1ccc([N+](=O)[O-])cc1	3	5	6	50*	-10
CC(C)(C)c1ccc(OCC(=O)Nc2ccncc2)c(Br)c1	-19	5	-14	35	47*
O=C(NCC1CCCO1)C1CCCN(S(=O)(=O)c2cccc3nsnc23)C1 (stereo not drawn)	-2	-8	-5	55*	-9
SMILES	OX1R antag-1	GPR7 antagonist	GalR3 antagonist	OX1R antag-2	CHO parental Ca
CCS(=O)(=O)c1ccc(O)c(NC(=O)CCCC(=O)O)c1	-9	6	-4	4	-4
C[C@@H]1NC(=O)[C@H](CCC(N)=O)NC(=O)c2cc([N+](=O)[O-])cc(I)c2NCCC[C@@H](C(N)=O)NC1=O	0	-10	-5	61*	2
CN1C(=O)S/C(=C/c2cccnc2)C1=O	1	1	-4	65*	-2
Cc1ccsc1C(=O)C1CCCN(Cc2cccn2-c2ccc(Cl)cn2)C1 (stereo not drawn)	-19	39*	-10	17	-9
Cc1[nH]c2ccccc2c1C(=O)COC(=O)c1nccnc1N	-13	·	-3	7	2
O=c1oc2ccc(Br)cc2cc1-c1nc2ccccc2o1	2	6	-5	15	15
O=C1CN(C(=O)COC(=O)c2ccc([N+](=O)[O-])o2)c2ccccc2N1	-20	·	-7	34*	-6
